In ChEMBL document CHEMBL4266043, “Nuclear Factor Erythroid 2-Related Factor 2 Activating Triterpenoid Saponins from Camellia japonica Roots” (J Nat Prod, 2018):
The source made the active and inactive calls. No cut-off for these calls is given here.

Tests used:
Assay type in all cases: cell-based
[1] = target: T1, Nuclear factor erythroid 2-related factor 2 (Homo sapiens) (UniProt Q16236); assay: Activation of Nrf2 in human HaCaT cells at 25 uM after 6 hrs by ARE-driven luciferase reporter gene assay relative to control
T1 sequence (whole entry): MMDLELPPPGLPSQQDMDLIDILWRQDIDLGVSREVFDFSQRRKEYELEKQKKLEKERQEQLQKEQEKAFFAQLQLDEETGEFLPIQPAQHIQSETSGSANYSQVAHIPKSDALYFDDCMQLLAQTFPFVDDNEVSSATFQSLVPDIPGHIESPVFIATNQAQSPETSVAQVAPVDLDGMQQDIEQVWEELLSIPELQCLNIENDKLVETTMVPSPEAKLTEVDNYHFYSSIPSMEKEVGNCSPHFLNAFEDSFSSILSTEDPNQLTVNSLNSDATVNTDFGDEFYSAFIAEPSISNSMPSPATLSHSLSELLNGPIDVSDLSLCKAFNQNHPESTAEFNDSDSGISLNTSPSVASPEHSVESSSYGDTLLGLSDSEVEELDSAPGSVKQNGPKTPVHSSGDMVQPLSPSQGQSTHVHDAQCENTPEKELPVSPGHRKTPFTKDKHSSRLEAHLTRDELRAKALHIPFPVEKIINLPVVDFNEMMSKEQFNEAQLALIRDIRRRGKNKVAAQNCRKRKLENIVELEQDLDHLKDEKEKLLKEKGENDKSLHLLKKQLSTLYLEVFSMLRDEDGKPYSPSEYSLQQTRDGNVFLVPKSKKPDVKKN
Procedure, shortened: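 Used HaCaT cells stably carrying 3xARE-luciferase, in RPMI 1640 with 10% FBS at 37 °C, 5% CO2, plated overnight. Exposure 6 h at 25 μM. Cells lysed in passive lysis buffer 15 min at room temperature. Luciferase read by kit and normalized to total protein, expressed versus vehicle. Mean ± SD from three independent experiments, t test.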

[2] = Cytotoxicity against human HaCaT cells assessed as cell viability at 25 uM after 24 hrs by MTT assay; conditions: read-out: Activity
Procedure, shortened: (§1)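 MTT assay on HaCaT cells (RPMI 1640, 10% FBS, 37 °C, 5% CO2), plated overnight, then exposed 24 h to 3.125–25 μM. MTT (5 mg/mL solution) added for 2 h, medium removed, formazan dissolved in DMSO and read at 570 nm. Viability given as percent, mean ± SD of three independent experiments.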

[3] = target: T1, Nuclear factor erythroid 2-related factor 2 (Homo sapiens); assay: Activation of Nrf2 in human HaCaT cells assessed as increase in nuclear Nrf2 accumulation at 25 uM after 6 hrs by Western blot analysis
Procedure, shortened: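 HaCaT cells grown to 60−70% confluency, treated 6 h at 25 μM (vehicle DMSO 0.1%). Nuclear fraction obtained with M-PER lysis (10 min on ice), spin at 3000 rpm, pellet resuspended, sonicated, protein by BCA. 25 μg protein run on 10% SDS-PAGE, nitrocellulose transfer, milk block, anti-Nrf2 and histone H3 antibodies, HRP secondary, ECL detection.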

[4] = test system: HaCaT; assay: Cytotoxicity against human HaCaT cells assessed as decrease in cell viability at 3.125 to 25 uM after 24 hrs by MTT assay; procedure, shortened: as §1

Compound: C/C=C(/C)C(=O)O[C@H]1[C@H](OC(=O)CC(C)C)[C@]2(CO)[C@H](O)C[C@]3(C)C(=CC[C@@H]4[C@@]5(C)CC[C@H](O[C@@H]6O[C@H](C(=O)O)[C@@H](O)[C@H](O[C@@H]7OC[C@H](O)[C@H](O[C@@H]8O[C@@H](C)[C@H](O)[C@@H](O)[C@H]8O)[C@H]7O)[C@H]6O)[C@@](C)(CO)[C@@H]5CC[C@]43C)[C@@H]2CC1(C)C
- Activity [1]: Active
- viability at 24 h, 25 µM [2]: 69.7%
- Activity [3]: Active

Compound: C/C=C(/C)C(=O)O[C@H]1[C@H](OC(=O)/C(C)=C/C)[C@]2(CO)[C@H](O)[C@H](O)[C@]3(C)C(=CC[C@@H]4[C@@]5(C)CC[C@H](O[C@@H]6O[C@H](C(=O)O)[C@@H](O)[C@H](O[C@@H]7OC[C@H](O)[C@H](O[C@@H]8O[C@@H](C)[C@H](O)[C@@H](O)[C@H]8O)[C@H]7O)[C@H]6O)[C@@](C)(CO)[C@@H]5CC[C@]43C)[C@@H]2CC1(C)C
- fold change (FC) [1]: 3
- Activity [3]: Active
- Activity [4]: Non-Toxic

Compound: C/C=C(/C)C(=O)O[C@H]1[C@H](OC(=O)C(C)CC)[C@]2(CO)[C@H](O)[C@H](O)[C@]3(C)C(=CC[C@@H]4[C@@]5(C)CC[C@H](O[C@@H]6O[C@H](C(=O)O)[C@@H](O)[C@H](O[C@@H]7OC[C@H](O)[C@H](O[C@@H]8O[C@@H](C)[C@H](O)[C@@H](O)[C@H]8O)[C@H]7O)[C@H]6O)[C@@](C)(CO)[C@@H]5CC[C@]43C)[C@@H]2CC1(C)C (stereo not given in full)
- fold change (FC) [1]: 2
- Activity [3]: Active
- Activity [4]: Non-Toxic

Compound: C/C=C(/C)C(=O)O[C@H]1[C@H](OC(=O)CC(C)C)[C@]2(CO)[C@H](OC(C)=O)[C@H](OC(C)=O)[C@]3(C)C(=CC[C@@H]4[C@@]5(C)CC[C@H](O[C@@H]6O[C@H](C(=O)O)[C@@H](O)[C@H](O[C@@H]7OC[C@H](O)[C@H](O[C@@H]8O[C@@H](C)[C@H](O)[C@@H](O)[C@H]8O)[C@H]7O)[C@H]6O)[C@@](C)(CO)[C@@H]5CC[C@]43C)[C@@H]2CC1(C)C
- Activity [1]: Active
- Activity [3]: Active
- Activity [4]: Non-Toxic

Compound: C/C=C(/C)C(=O)O[C@H]1[C@H](OC(=O)C(C)CC)[C@]2(CO)[C@H](O)[C@H](O)[C@]3(C)C(=CC[C@@H]4[C@@]5(C)CC[C@H](O[C@@H]6O[C@H](C(=O)O)[C@@H](O)[C@H](O[C@@H]7OC[C@H](O)[C@H](O[C@@H]8O[C@@H](C)[C@H](O)[C@@H](O)[C@H]8O)[C@H]7O)[C@H]6O)[C@@](C)(C=O)[C@@H]5CC[C@]43C)[C@@H]2CC1(C)C (stereo not given in full)
- Activity [1]: Active
- Activity [3]: Active
- Activity [4]: Non-Toxic

Compound: CCC(C)C(=O)O[C@H]1[C@H](O)C(C)(C)C[C@H]2C3=CC[C@@H]4[C@@]5(C)CC[C@H](O[C@@H]6O[C@H](C(=O)O)[C@@H](O)[C@H](O[C@@H]7OC[C@H](O)[C@H](O[C@@H]8O[C@@H](C)[C@H](O)[C@@H](O)[C@H]8O)[C@H]7O)[C@H]6O)[C@@](C)(CO)[C@@H]5CC[C@@]4(C)[C@]3(C)[C@@H](OC(=O)CC(C)C)[C@@H](O)[C@]21CO (stereo not given in full)
- Activity [1]: Active
- Activity [3]: Active
- Activity [4]: Non-Toxic

Compound: C/C=C(/C)C(=O)O[C@H]1[C@H](OC(=O)C(C)CC)[C@]2(CO)[C@H](OC(C)=O)C[C@]3(C)C(=CC[C@@H]4[C@@]5(C)CC[C@H](O[C@@H]6O[C@H](C(=O)O)[C@@H](O)[C@H](O[C@@H]7OC[C@H](O)[C@H](O[C@@H]8O[C@@H](C)[C@H](O)[C@@H](O)[C@H]8O)[C@H]7O)[C@H]6O)[C@@](C)(CO)[C@@H]5CC[C@]43C)[C@@H]2CC1(C)C (stereo not given in full)
- Activity [1]: Active
- Activity [3]: Active
- Activity [4]: Non-Toxic

Compound: C/C=C(/C)C(=O)O[C@H]1[C@H](OC(=O)C(C)CC)[C@]2(CO)[C@H](O)C[C@]3(C)C(=CC[C@@H]4[C@@]5(C)CC[C@H](O[C@@H]6O[C@H](C(=O)O)[C@@H](O)[C@H](O[C@@H]7OC[C@H](O)[C@H](O[C@@H]8O[C@@H](C)[C@H](O)[C@@H](O)[C@H]8O)[C@H]7O)[C@H]6O)[C@@](C)(CO)[C@@H]5CC[C@]43C)[C@@H]2CC1(C)C (stereo not given in full)
- Activity [1]: Active
- viability at 24 h, 25 µM [2]: 72.7%
- Activity [3]: Active

Compound: C/C=C(/C)C(=O)O[C@H]1[C@H](OC(=O)CC(C)C)[C@]2(CO)[C@H](O)[C@H](O)[C@]3(C)C(=CC[C@@H]4[C@@]5(C)CC[C@H](O[C@@H]6O[C@H](C(=O)O)[C@@H](O)[C@H](O[C@@H]7OC[C@H](O)[C@H](O[C@@H]8O[C@@H](C)[C@H](O)[C@@H](O)[C@H]8O)[C@H]7O)[C@H]6O)[C@@](C)(C=O)[C@@H]5CC[C@]43C)[C@@H]2CC1(C)C
- Activity [1]: Active
- Activity [3]: Active
- Activity [4]: Non-Toxic

Compound: C/C=C(/C)C(=O)O[C@H]1[C@H](OC(=O)/C(C)=C\C)[C@]2(CO)[C@H](O)[C@H](O)[C@]3(C)C(=CC[C@@H]4[C@@]5(C)CC[C@H](O[C@@H]6O[C@H](C(=O)O)[C@@H](O)[C@H](O[C@@H]7OC[C@H](O)[C@H](O[C@@H]8O[C@@H](C)[C@H](O)[C@@H](O)[C@H]8O)[C@H]7O)[C@H]6O)[C@@](C)(CO)[C@@H]5CC[C@]43C)[C@@H]2CC1(C)C
- fold change (FC) [1]: 4
- Activity [3]: Active
- Activity [4]: Non-Toxic
